Results published in ChEMBL document CHEMBL1157953, “Antiviral flavans from the leaves of Pithecellobium clypearia” (J Nat Prod, 2006).
Values after ≈ are worked out from the molar mass of the structure shown.

Key:
[1] = test system: Respiratory syncytial virus; assay: Antiviral activity against RSV Long in human Hep2 cells assessed as reduction of virus induced cytopathic effect; type: functional, organism-based; settings: HEp-2
Outline: (§1)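 CPE reduction assay: confluent monolayers received 0.1 mL of 100 TCID50 virus simultaneously with 0.1 mL of serial 2-fold sample dilutions. Samples were dissolved in DMSO, then diluted into maintenance medium (MEM, 1% FBS, gentamicin, L-glutamine). Incubation at 37 °C, 5% CO2 for 4-6 days. CPE was scored 0-4 against virus and cell controls. IC50 is the concentration halving CPE, estimated from plots.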

[2] = Cytotoxicity against african green monkey Vero cells after 3 days by MTT reduction assay; type: cell-based; settings: chlorocebus sabaeus
Outline: (§2)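 Serial sample dilutions (from 40 mg/mL DMSO stock; top test concentration 1000 µg/mL in maintenance medium, 1% FBS with gentamicin) added in triplicate to confluent monolayers, 37 °C, 5% CO2. After 3 days MTT added for 3 h; formazan dissolved in DMSO, OD read at 540 and 690 nm. CC50 = concentration reducing viable cells to 50% of medium control.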

[3] = Selectivity index, CC50 for human Hep2 cells to IC50 for RSV Long; type: functional, HEp-2
Outline: (§3)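 SI = CC50/IC50. CC50 came from an MTT assay: confluent monolayers were exposed in triplicate to sample dilutions for 3 days, then MTT was added for 3 h, formazan was dissolved in DMSO, and OD was read at 540/690 nm. CC50 is the concentration cutting viable cells to 50% of control. IC50 came from the CPE reduction assay in the matching cell line.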

[4] = Selectivity index, CC50 for MDCK cells to IC50 for influenza A virus H1N1 A/NWS/33; type: functional; outline: as §3
[5] = Selectivity index, CC50 for african green monkey Vero cells to IC50 for HSV1 15577; type: functional; outline: as §3
Coxsackievirus B3 = assay: Antiviral activity against Cox B3 virus in human Hep2 cells assessed as reduction of virus induced cytopathic effect; type: functional, organism-based; settings: Enterovirus B, HEp-2; outline: as §1
Human alphaherpesvirus 1 = assay: Antiviral activity against HSV1 15577 in african green monkey Vero cells assessed as reduction of virus induced cytopathic effect; type: functional, organism-based; settings: Human alphaherpesvirus 1, Vero; outline: as §1
[6] = Cytotoxicity against human Hep2 cells after 3 days by MTT reduction assay; type: cell-based, HEp-2; outline: as §2
[7] = Cytotoxicity against MDCK cells after 3 days by MTT reduction assay; type: cell-based, Canis lupus familiaris; settings: dog; outline: as §2
[8] = Selectivity index, CC50 for human Hep2 cells to IC50 for Cox B3 virus; type: functional, HEp-2; outline: as §3

Row | Compound | IC50 [1] [µg/mL] | CC50 at 72 h [2] [µg/mL] | MNTC at 72 h ([2]; read-out: MNCC) [µg/mL] | Ratio CC50/IC50 [3] | Ratio CC50/IC50 [4] | Ratio CC50/IC50 [5] | IC50 (Coxsackievirus B3) [µg/mL] | IC50 (Human alphaherpesvirus 1) [µg/mL] | CC50 at 72 h [6] [µg/mL] | MNTC at 72 h ([6]; read-out: MNCC) [µg/mL] | CC50 at 72 h [7] [µg/mL] | MNTC at 72 h ([7]; read-out: MNCC) [µg/mL] | Ratio CC50/IC50 [8]
1 | O=C(Oc1cc(O)c2c(c1)OC(c1cc(O)c(O)c(O)c1)CC2)c1cc(O)c(O)c(O)c1 (stereo not drawn) | 5 (≈ 11.3 µM) | 120 (≈ 271 µM) | 31.3 | 19 | 7 | 4 | 12.5 (≈ 28.3 µM) | 30 (≈ 67.8 µM) | 95 (≈ 215 µM) | 25 | 110 (≈ 249 µM) | 62.5 | 7.6
2 | Nc1nc2c(ncn2COCCO)c(=O)[nH]1 [ACYCLOVIR] | – | > 500 | – | – | – | >2000 | 25 (≈ 111 µM) | 0.25 (≈ 1.11 µM) | – | – | – | – | –
3 | NC(=O)c1ncn([C@@H]2O[C@H](CO)[C@@H](O)[C@H]2O)n1 [RIBAVIRIN] | 3 (≈ 12.3 µM) | – | – | – | – | – | – | – | – | – | – | – | –
